Laboratory results from ChEMBL document CHEMBL2331240, “Focused library development of 2-phenylacrylamides as broad spectrum cytotoxic agents” (2013).
The source made the active and inactive calls. The rule behind the calls is not given here.

Columns and labels:
SJ-G2 = experiment: Cytotoxicity against human SJ-G2 cells assessed as growth inhibition at 25 uM measured after 72 hrs by MTT assay; format: functional, cell-based
Method in brief: (§1)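 Log-phase cells were plated in duplicate at 2500–4000 cells/well in DMEM with 10% FBS, glutamine and antibiotics, at 37 °C under 5% CO2. Drug was added 24 h after plating from a 40 mM DMSO stock, to a final 25 μM. After 72 h exposure, MTT was read at 540 nm and % growth inhibition was calculated, with 100% meaning total growth inhibition.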

MIA = experiment: Cytotoxicity against human MIA cells assessed as growth inhibition at 25 uM measured after 72 hrs by MTT assay; format: functional; method in brief: as §1
BE(2)-C = experiment: Cytotoxicity against human BE(2)-C cells assessed as growth inhibition at 25 uM measured after 72 hrs by MTT assay; format: functional; method in brief: as §1
A-431 [1] = experiment: Cytotoxicity against human A431 cells assessed as growth inhibition at 25 uM measured after 72 hrs by MTT assay; format: functional, cell-based; method in brief: as §1
DU-145 [2] = experiment: Cytotoxicity against human DU145 cells assessed as growth inhibition at 25 uM measured after 72 hrs by MTT assay; format: functional, cell-based; method in brief: as §1
A2780 [3] = experiment: Cytotoxicity against human A2780 cells assessed as growth inhibition at 25 uM measured after 72 hrs by MTT assay; format: functional; method in brief: as §1
NCI-H460 = experiment: Cytotoxicity against human H460 cells assessed as growth inhibition at 25 uM measured after 72 hrs by MTT assay; format: functional, cell-based; method in brief: as §1
SW480 [4] = experiment: Cytotoxicity against human SW480 cells assessed as growth inhibition at 25 uM measured after 72 hrs by MTT assay; format: functional; method in brief: as §1
MCF7 [5] = experiment: Cytotoxicity against human MCF7 cells assessed as growth inhibition at 25 uM measured after 72 hrs by MTT assay; format: functional; method in brief: as §1
HT-29 [6] = experiment: Cytotoxicity against human HT-29 cells assessed as growth inhibition at 25 uM measured after 72 hrs by MTT assay; format: functional, cell-based; method in brief: as §1
SMA = experiment: Cytotoxicity against mouse SMA cells assessed as growth inhibition at 25 uM measured after 72 hrs by MTT assay
[7] = Cytotoxicity against human SJ-G2 cells assessed as growth inhibition measured after 72 hrs by MTT assay; format: functional; conditions: SJ-G2, 72 h
Method in brief: (§2)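 Cells in log phase were seeded in duplicate at 2500–4000 cells/well in supplemented DMEM (37 °C, 5% CO2). Drug from a 40 mM DMSO stock was added on day 0, 24 h post-plating. Read-out was MTT absorbance at 540 nm after 72 h.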

[8] = Cytotoxicity against human MIA cells assessed as growth inhibition measured after 72 hrs by MTT assay; format: functional; method in brief: as §2
DU-145 [9] = experiment: Cytotoxicity against human DU145 cells assessed as growth inhibition measured after 72 hrs by MTT assay; format: functional; conditions: DU-145, 72 h; method in brief: as §2
[10] = Cytotoxicity against human BE(2)-C cells assessed as growth inhibition measured after 72 hrs by MTT assay; format: functional; method in brief: as §2
[11] = Cytotoxicity against human H460 cells assessed as growth inhibition measured after 72 hrs by MTT assay; format: functional; conditions: NCI-H460, 72 h; method in brief: as §2
A-431 [12] = experiment: Cytotoxicity against human A431 cells assessed as growth inhibition measured after 72 hrs by MTT assay; format: functional; conditions: A-431, 72 h; method in brief: as §2
MCF7 [13] = experiment: Cytotoxicity against human MCF7 cells assessed as growth inhibition measured after 72 hrs by MTT assay; format: functional; conditions: MCF7, 72 h; method in brief: as §2
A2780 [14] = experiment: Cytotoxicity against human A2780 cells assessed as growth inhibition measured after 72 hrs by MTT assay; format: functional; conditions: A2780, 72 h; method in brief: as §2
HT-29 [15] = experiment: Cytotoxicity against human HT-29 cells assessed as growth inhibition measured after 72 hrs by MTT assay; format: functional; conditions: HT-29, 72 h; method in brief: as §2
SW480 [16] = experiment: Cytotoxicity against human SW480 cells assessed as growth inhibition measured after 72 hrs by MTT assay; format: functional; conditions: SW480, 72 h; method in brief: as §2
[17] = Cytotoxicity against mouse SMA cells assessed as growth inhibition measured after 72 hrs by MTT assay

COc1ccc(CNC(=O)/C(C#N)=C/c2ccc(O)cc2)cc1
growth inhibition (GI) (SJ-G2): inactive | growth inhibition (GI) (MIA): inactive | growth inhibition (GI) (BE(2)-C): inactive | growth inhibition (GI) (A-431 [1]): inactive | growth inhibition (GI) (DU-145 [2]): inactive | growth inhibition (GI) (A2780 [3]): inactive | growth inhibition (GI) (NCI-H460): inactive | growth inhibition (GI) (SW480 [4]): inactive | growth inhibition (GI) (MCF7 [5]): inactive | growth inhibition (GI) (HT-29 [6]): inactive | growth inhibition (GI) (SMA): inactive

COc1ccc(/C=C(\C#N)C(=O)c2c[nH]c3ccccc23)cc1
growth inhibition (GI) (SJ-G2): inactive | growth inhibition (GI) (MIA): inactive | growth inhibition (GI) (BE(2)-C): inactive | growth inhibition (GI) (A-431 [1]): inactive | growth inhibition (GI) (DU-145 [2]): inactive | growth inhibition (GI) (A2780 [3]): inactive | growth inhibition (GI) (NCI-H460): inactive | growth inhibition (GI) (SW480 [4]): inactive | growth inhibition (GI) (MCF7 [5]): inactive | growth inhibition (GI) (HT-29 [6]): inactive | growth inhibition (GI) (SMA): inactive

N#C/C(=C\c1ccc(O)cc1)C(=O)c1ccc[nH]1
growth inhibition (GI) (SJ-G2): inactive | growth inhibition (GI) (MIA): inactive | growth inhibition (GI) (BE(2)-C): inactive | growth inhibition (GI) (A-431 [1]): inactive | growth inhibition (GI) (DU-145 [2]): inactive | growth inhibition (GI) (A2780 [3]): inactive | growth inhibition (GI) (NCI-H460): inactive | growth inhibition (GI) (SW480 [4]): inactive | growth inhibition (GI) (MCF7 [5]): inactive | growth inhibition (GI) (HT-29 [6]): inactive | growth inhibition (GI) (SMA): inactive

N#C/C(=C\c1ccc2ccccc2c1)C(=O)c1c[nH]c2ccccc12
growth inhibition (GI) (SJ-G2): inactive | growth inhibition (GI) (MIA): inactive | growth inhibition (GI) (BE(2)-C): inactive | growth inhibition (GI) (A-431 [1]): inactive | growth inhibition (GI) (DU-145 [2]): inactive | growth inhibition (GI) (A2780 [3]): inactive | growth inhibition (GI) (NCI-H460): inactive | growth inhibition (GI) (SW480 [4]): inactive | inhibition of growth at 25 µM (MCF7 [5]; MCF7, 72 h, read-out: GI): 40% | growth inhibition (GI) (HT-29 [6]): inactive | growth inhibition (GI) (SMA): inactive

N#C/C(=C\c1ccc(C(F)(F)F)cc1)C(=O)c1c[nH]c2ccccc12
growth inhibition (GI) (SJ-G2): inactive | growth inhibition (GI) (MIA): inactive | growth inhibition (GI) (BE(2)-C): inactive | growth inhibition (GI) (A-431 [1]): inactive | growth inhibition (GI) (DU-145 [2]): inactive | growth inhibition (GI) (A2780 [3]): inactive | growth inhibition (GI) (NCI-H460): inactive | growth inhibition (GI) (SW480 [4]): inactive | growth inhibition (GI) (MCF7 [5]): inactive | growth inhibition (GI) (HT-29 [6]): inactive | growth inhibition (GI) (SMA): inactive

Cc1ccc(/C=C(\C#N)C(=O)NCc2ccc(Cl)c(Cl)c2)cc1
growth inhibition (GI) (SJ-G2): inactive | growth inhibition (GI) (MIA): inactive | growth inhibition (GI) (BE(2)-C): inactive | growth inhibition (GI) (A-431 [1]): inactive | growth inhibition (GI) (DU-145 [2]): inactive | growth inhibition (GI) (A2780 [3]): inactive | growth inhibition (GI) (NCI-H460): inactive | growth inhibition (GI) (SW480 [4]): inactive | growth inhibition (GI) (MCF7 [5]): inactive | growth inhibition (GI) (HT-29 [6]): inactive | growth inhibition (GI) (SMA): inactive

COc1ccc(CNC(=O)/C(C#N)=C/c2ccc(CO)o2)cc1
growth inhibition (GI) (SJ-G2): inactive | growth inhibition (GI) (MIA): inactive | growth inhibition (GI) (BE(2)-C): inactive | growth inhibition (GI) (A-431 [1]): inactive | growth inhibition (GI) (DU-145 [2]): inactive | growth inhibition (GI) (A2780 [3]): inactive | growth inhibition (GI) (NCI-H460): inactive | growth inhibition (GI) (SW480 [4]): inactive | growth inhibition (GI) (MCF7 [5]): inactive | growth inhibition (GI) (HT-29 [6]): inactive | growth inhibition (GI) (SMA): inactive

COc1ccc(CNC(=O)/C(C#N)=C/c2ccc[nH]2)cc1
GI50 [7]: > 50 µM | GI50 [8]: > 50 µM | GI50 (DU-145 [9]): > 50 µM | GI50 [10]: 47 µM | GI50 [11]: > 50 µM | GI50 (A-431 [12]): > 50 µM | GI50 (MCF7 [13]): 34 µM | GI50 (A2780 [14]): > 50 µM | GI50 (HT-29 [15]): > 50 µM | GI50 (SW480 [16]): > 50 µM | GI50 [17]: > 50 µM

COc1ccc(CNC(=O)/C(C#N)=C/c2ccc3ccccc3c2)cc1
GI50 [7]: 40 µM | GI50 [8]: 49 µM | GI50 (DU-145 [9]): 80 µM | GI50 [10]: 42 µM | GI50 [11]: > 100 µM | GI50 (A-431 [12]): 37 µM | GI50 (MCF7 [13]): 33 µM | GI50 (A2780 [14]): 40 µM | GI50 (HT-29 [15]): 54 µM | GI50 (SW480 [16]): 41 µM | GI50 [17]: 43 µM
